PfHsp90 set2: growth inhibition of PfHsp90-expressing yeast, primary screen, antimalarial PfHsp90 inhibitor project, S. cerevisiae, BacTiter-Glo luminescence, single point, set 2. inhibition, % at 9.4 µM. 0.32% of 310,000 active. BacTiter-Glo ATP, 48 h; yeast lacking PDR1 and PDR3 efflux regulators;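 active = every replicate shows inhibition above about 80%, whatever the replicate mean, limit read from the data; inconclusive = mean inhibition reaches the set limit but some replicate falls short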;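 note: 0% = DMSO neutral controls and 100% = 20 µM radicicol positive controls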
FN deposit inh: inhibitors of fibronectin matrix deposition, primary screen, AH1F cells, Alexa488-fibronectin fluorescence, plate reader; 0.086% of 350,000 active; AH1F fibroblasts, overnight; AID 743247, 2014; inhibition, % at 12.6 µM;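 active = mean inhibition across replicates of 30% or more, regardless of how many single replicates reach that level; inconclusive = mean under 30% yet at least half of replicates reach 30%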;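 note: positive control wells lacked labelled fibronectin entirely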
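Material: AH1F fibroblasts assembling fluorescent fibronectin matrix; amount: 10000 AH1F cells/well; medium: DMEM, 2% serum; reagent: Alexa488-fibronectin, 24 nM final in well; dosing: single compound dose, delivered by pin transfer; incubation: 1 h adhesion, overnight exposure; detection: fluorescence after three HBSS washes, excitation 485 nm, emission 525 nm; measure: fibronectin deposition inhibition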
SKKanGAS inh: S. pyogenes SKKanGAS growth inhibitors in kanamycin, primary screen, streptokinase expression inhibitor project, SKKanGAS strain, BacTiter-Glo luminescence | 6 h | inhibition, % at 7.5 µM | 1.3% of 300,000 active | AID 1662, 2009;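 active = mean replicate score, as percent of positive control median, at least 50; inconclusive = mean below 50 but one replicate at or above 50; inactive = mean and every replicate below 50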;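 note: strain carries kanamycin resistance gene driven by streptokinase promoter and grows in 40 µg/ml kanamycin; loss of luminescence reflects streptokinase promoter inhibition or plain growth inhibition; 0% = median of DMSO wells and 100% = positive control at its reference dose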
Rtt109 Vps75: inhibitors of C. albicans Rtt109/Vps75 HAT, primary screen, biochemical, ThioGlo CoA-SH fluorescence, plate reader. 0.16% of 330,000 active. purified Rtt109/Vps75, 4 h. inhibition, % at 34.9 µM;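 active = inhibition of at least 50% in every replicate; inconclusive = best replicate reaches 50% inhibition but some replicates fall short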
Target sequence (Q5AAJ8 whole entry, looked up): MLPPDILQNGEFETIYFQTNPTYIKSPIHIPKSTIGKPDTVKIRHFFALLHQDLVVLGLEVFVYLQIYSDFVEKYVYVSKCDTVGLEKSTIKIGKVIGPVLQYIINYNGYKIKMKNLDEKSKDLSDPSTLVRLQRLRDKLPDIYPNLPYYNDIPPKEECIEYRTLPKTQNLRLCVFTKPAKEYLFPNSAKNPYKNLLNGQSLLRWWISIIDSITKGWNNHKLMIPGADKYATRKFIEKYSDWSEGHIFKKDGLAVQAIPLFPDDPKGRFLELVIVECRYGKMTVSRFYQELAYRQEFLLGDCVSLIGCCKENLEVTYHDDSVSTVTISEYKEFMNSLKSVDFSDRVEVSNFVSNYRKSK
PglD inh: C. jejuni PglD acetyltransferase inhibitors, primary screen, biochemical, DTNB colorimetric, single point; inhibition, % at 12.5 µM; 0.098% of 360,000 active; purified PglD enzyme, DTNB colorimetric CoA detection; in the data active = inhibition above about 16%, passing the limit was not always enough; inconclusive = no clear call, values can overlap the other calls
CSC inhib: cancer stem cell viability inhibitors, primary screen, luminescence; 1.1% of 300,000 active; AID 2717, 2010; inhibition, % at 7.5 µM; cancer stem cell-like cells viability; in the data active = inhibition above about 75%; inconclusive = no clear call, values can overlap the other calls; tested in HMLE shEcad cells
* = called active by the depositor; u = inconclusive; x = no result shown. The list is not random: actives were taken first. Their share in the collection is about 1.7%.

SMILES	PfHsp90 set2	FN deposit inh	SKKanGAS inh	Rtt109 Vps75	PglD inh	CSC inhib
COc1ccc(-c2csc(/C(C#N)=C\c3ccc(OC)c([N+](=O)[O-])c3)n2)cc1	7.4	-8.0	-5.8	-2.5	-3.0	0.9
CCSc1nnc(NC(=O)c2nc(S(=O)(=O)Cc3ccc(F)cc3)ncc2Cl)s1	9.0	0.4	-5.2	-16.1	3.5	102.8*
Cc1ccnc2c1ccc1cccnc12	19.6	x	x	-5.9	-0.8	x
NC(=S)N/N=C\c1c(OCc2ccccc2Cl)ccc2ccccc12	-17.3	-8.8	49.7*	1.2	1.6	28.1
O=c1c2cc(-c3ccccc3)sc2nc2n1CCC2	x	3.8	49.6*	x	x	-1.9
C=CCSc1nc(-c2ccccc2)c2cc(Cl)ccc2n1	x	x	56.5*	-3.8	x	-18.7
Cc1c(C)n(C)c2ccc(C(=O)N3CCN(c4ccccc4)CC3)cc12	-23.4	-0.1	17.1	1.8	-1.8	9.6
S=C(NCCC(c1ccccc1)c1ccccc1)Nc1ccc(Cl)cc1	17.8	x	117.1*	-13.0	-0.6	-1.0
O=C(c1c(O)c2ccccc2oc1=O)C1CCCCC1	x	-4.5	14.6	-2.2	-3.2	-3.2
Cc1nc2ccccc2n1/N=C/c1ccc([N+](=O)[O-])s1	-84.2	-0.5	92.4*	10.3	x	47.4
COC(=O)CCC(=O)OC1(C)C(=O)C2=CN(Cc3ccc(OC)cc3)C(c3ccc(OC)cc3)=CC2=C(Br)C1=O (centres undefined)	-0.9	-18.4	12.5	-0.1	4.7	-2.0
COc1cccc(NC(=O)N2C[C@@H](O)COC[C@@H]3O[C@@H](CC(=O)NCc4ccccc4F)CC[C@H]32)c1	x	1.7	x	x	7.4	x
Cc1ccc(NC(=S)N(CCCN2CCCC2)Cc2cccn2Cc2ccc(Cl)cc2)cc1Cl	-12.0	0.6	32.3	4.0	2.7	143.8*
Cc1cc(C)n(-c2nc(NC(C)(C)C)nc(NC(C)(C)C)n2)n1	-30.9	x	111.2*	-1.8	x	-4.0
Fc1ccc(Nc2nc(NCc3ccco3)c3ccccc3n2)cc1	18.7	-6.4	11.4	-1.6	1.6	85.8*
Cc1ccc(S(=O)(=O)N(C)C[C@@H]2OCCCC[C@@H](C)Oc3ccc(NS(C)(=O)=O)cc3C(=O)N([C@@H](C)CO)C[C@@H]2C)cc1	x	14.6	x	x	-0.2	x
CCc1nnc(NC(=O)c2sc3nc4cc(C)ccc4cc3c2N)s1	-13.0	-5.6	92.8*	4.8	-4.1	11.6
COc1ccc(CNC(=O)CCc2nnc3ccc(NCCCN4CCCC4=O)nn23)cc1	-34.6	-9.1	-13.4	2.2	-1.6	x
CC(=O)O[C@]1(C(C)=O)CC[C@H]2[C@@H]3C[C@H](C)C4=CC(=O)CC[C@]4(C)[C@H]3CC[C@@]21C	10.6	-3.7	-3.8	9.6	5.5	3.4
Cc1c(CCOC(=O)c2ccc(Cl)cc2Cl)sc[n+]1CC(=O)c1ccc(Br)cc1	-10.1	x	x	-0.9	-5.0	19.3
Cc1ccc(S(=O)(=O)N(C)C[C@@H]2Oc3ccc(NS(=O)(=O)c4ccc(F)cc4)cc3C(=O)N([C@H](C)CO)C[C@@H]2C)cc1	x	x	x	x	1.7	x
COc1cccc(C(=O)C(C#N)=C(SC)SC)c1	-0.7	1.8	2.1	0.6	7.9	82.8*
Cc1cc(N2CCN(C(=O)c3ccco3)CC2)n2ncnc2n1	-16.2	1.1	-3.6	-10.3	x	-5.9
CCCc1cc(C(=O)OC)c(NC(=O)CCC(=O)O)s1	19.9	33.1*	1.1	7.2	x	-13.2
CCC1(C)Cc2ccccc2-c2c1c(=O)n(Cc1ccccc1)c1nnnn21 (centres undefined)	2.7	x	68.6*	10.8	0.6	134.7*
SMILES	PfHsp90 set2	FN deposit inh	SKKanGAS inh	Rtt109 Vps75	PglD inh	CSC inhib
CC(=O)c1c2c3c(c(Br)ccc3n(C)c1=O)C(=O)c1ccccc1-2	-31.5	-6.1	3.8	3.9	0.9	-4.9
C[C@@H]1CN([C@H](C)CO)C(=O)Cc2cc(NC(=O)Cc3ccccc3)ccc2O[C@@H]1CN(C)S(=O)(=O)c1ccc(Cl)cc1	x	7.2	x	x	0.4	x
c1ccc(Nc2nc(N3CCCCC3)nc(N3CCCCC3)n2)cc1	-0.8	5.1	84.4*	0.7	1.6	-7.7
CO[C@@H]1CN(C)C(=O)c2ccc(NC(=O)c3ccc(F)cc3)cc2OC[C@H](C)N(C(C)=O)C[C@@H]1C	x	-12.2	x	x	1.5	x
Cc1nc2ccccc2c(=O)n1/N=C/c1c(O)ccc2oc3c(c12)CCCC3	-17.3	x	22.1	-3.5	x	82.0*
OCCN1CCN(CC(O)COc2ccc(C34CC5CC(CC(C5)C3)C4)cc2)CC1 (centres undefined)	5.7	-0.6	19.0	16.2	x	112.5*
O=C(Nc1nnc(-c2ccccc2Cl)o1)c1ccc(S(=O)(=O)N2CCCCCC2)cc1	x	x	107.2*	x	x	64.2
Cc1ccc(-c2cc(C(F)F)nc(NCc3cccnc3)n2)cc1	x	11.7	4.8	10.3	x	16.2
Cc1nc2ccccc2n1CC(=O)NC1CCCCCC1	1.1	8.0	9.7	-0.8	0.6	-7.5
Cc1cc(N/N=C/c2ccc(Cl)cc2Cl)nc(NCc2ccccc2)n1	-0.1	-2.9	92.3*	-3.2	x	u
Cc1ccc(Cl)cc1NC(=O)c1ccccc1OCC(=O)Nc1ccc(Cl)cc1	x	-1.0	2.8	1.9	x	78.0*
Cc1cc(/C=C\c2ccc3cc(N(C)C)ccc3[n+]2C)c(C)n1-c1ccccc1	108.1*	x	x	7.5	-1.3	87.5*
C[C@@H]1CCCCO[C@@H](CN(C)C(=O)Nc2ccc3c(c2)OCO3)[C@@H](C)CN([C@@H](C)CO)C(=O)c2cc(N(C)C)ccc2O1	x	x	x	x	-4.0	x
C/C=C/c1cnc2c(c1)C(=O)N([C@H](C)CO)C[C@@H](C)[C@H](CN(C)C(=O)c1cccc(F)c1)O2	x	8.8	x	x	0.1	x
CCCN(C)C[C@@H]1Oc2ncc(C#CCC(C)C)cc2C(=O)N([C@@H](C)CO)C[C@H]1C	x	3.7	x	x	1.7	x
N=C1S/C(=C\c2ccccc2F)C(=O)N1c1ccc(F)cc1	x	1.8	-3.4	-3.3	x	-1.7
O=C(Nc1nnc(-c2ccncc2)o1)c1ccccc1	7.2	x	-6.7	8.3	x	11.6
CN(C)C(=O)C[C@H]1CC[C@H]2[C@@H](COC[C@H](O)CN2Cc2ccc(C(F)(F)F)cc2)O1	x	-10.7	x	x	0.7	x
Cc1nc2ccccc2n1CC(=O)NC1CCCC1	-4.0	-0.9	-7.2	51.3*	-6.5	1.7
O=C(Nc1ccc(NC(=O)c2ccc([N+](=O)[O-])o2)cc1Cl)c1ccco1	-39.0	6.0	7.6	-11.4	4.8	53.6
CCCCCc1cc(=O)oc2c(C(CCN(CC)CC)c3cc(OC)c(OC)c(OC)c3)c(OC)cc(OC)c12 (centres undefined)	x	-11.5	9.3	-1.4	-10.0	107.4*
Cc1cc(N2CCOCC2)n2ncc(-c3ccc(Cl)cc3)c2n1	9.9	3.5	-3.4	-0.9	3.2	21.4

High-throughput results deposited in PubChem BioAssay by Broad Institute.
